According to ChEMBL document CHEMBL4689842, “EUbOPEN Chemogenomics Library wave 1” (2021):

Test system: Fibroblast
Test: Multiplex assay against human fibroblast
Format: toxicity, cell-based
Outline: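 At seeding, live cells were stained with Hoechst33342, BioTracker Green Microtubule Cytoskeleton Dye, MitoTracker Red and Annexin V Alexa Fluor 680. After compound addition they were imaged on a CQ1 microscope at 37°C and 5% CO2, and CellPathfinder machine-learning gating sorted them into Hoechst high-intensity objects or normal cells, with normal cells further split into healthy, pyknosed or fragmented nuclei and pyknosed cells into mitotic or apoptotic. Tubulin, mitochondrial-mass and membrane-permeability phenotypes are given as per cents of cells with healthy nuclei.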

[1] = 12 h, 1 µM, compound concentration 1 uM, replicate 1
[2] = 12 h, 1 µM, compound concentration 1 uM, replicate 2
[3] = 12 h, 10 µM, compound concentration 10 uM, replicate 1
[4] = 12 h, 10 µM, compound concentration 10 uM, replicate 2
[5] = 24 h, 1 µM, compound concentration 1 uM, replicate 1
[6] = 24 h, 1 µM, compound concentration 1 uM, replicate 2
[7] = 24 h, 10 µM, compound concentration 10 uM, replicate 1
[8] = 24 h, 10 µM, compound concentration 10 uM, replicate 2
[9] = 48 h, 1 µM, compound concentration 1 uM, replicate 1
[10] = 48 h, 1 µM, compound concentration 1 uM, replicate 2
[11] = 48 h, 10 µM, compound concentration 10 uM, replicate 1
[12] = 48 h, 10 µM, compound concentration 10 uM, replicate 2

## O=c1cc(N2CCOCC2)oc2c(-c3cccc4c3sc3ccccc34)cccc12
[1]
  Population Apoptotic (%): 65%
  Population Fragmented Nuclei (%): 23%
  Population Healthy Nuclei (%): 44%
  Population Hoechst High Intensity Objects (%): 13%
  Population Membrane Permeable-Phenotype (%): 32%
  Population Mitochondria Different-Phenotype (%): 5%
  Population Mitotic Cells (%): 34%
  Population Normal (%): 86%
  Population Pyknosed Nuclei (%): 32%
  Population Tubulin-Different-Phenotype (%): 36%
  Total Cell Count: 136
[2]
  Population Apoptotic (%): 100%
  Population Fragmented Nuclei (%): 15%
  Population Healthy Nuclei (%): 77%
  Population Hoechst High Intensity Objects (%): 10%
  Population Membrane Permeable-Phenotype (%): 2%
  Population Mitochondria Different-Phenotype (%): 6%
  Population Mitotic Cells (%): 0%
  Population Normal (%): 90%
  Population Pyknosed Nuclei (%): 6%
  Population Tubulin-Different-Phenotype (%): 14%
  Total Cell Count: 79
[3]
  Population Apoptotic (%): 61%
  Population Fragmented Nuclei (%): 35%
  Population Healthy Nuclei (%): 28%
  Population Hoechst High Intensity Objects (%): 13%
  Population Membrane Permeable-Phenotype (%): 30%
  Population Mitochondria Different-Phenotype (%): 28%
  Population Mitotic Cells (%): 38%
  Population Normal (%): 86%
  Population Pyknosed Nuclei (%): 36%
  Population Tubulin-Different-Phenotype (%): 95%
  Total Cell Count: 171
[4]
  Population Apoptotic (%): 31%
  Population Fragmented Nuclei (%): 19%
  Population Healthy Nuclei (%): 45%
  Population Hoechst High Intensity Objects (%): 16%
  Population Membrane Permeable-Phenotype (%): 23%
  Population Mitochondria Different-Phenotype (%): 90%
  Population Mitotic Cells (%): 68%
  Population Normal (%): 83%
  Population Pyknosed Nuclei (%): 34%
  Total Cell Count: 70
[5]
  Population Apoptotic (%): 57%
  Population Fragmented Nuclei (%): 19%
  Population Healthy Nuclei (%): 60%
  Population Hoechst High Intensity Objects (%): 9%
  Population Membrane Permeable-Phenotype (%): 31%
  Population Mitochondria Different-Phenotype (%): 2%
  Population Mitotic Cells (%): 42%
  Population Normal (%): 90%
  Population Pyknosed Nuclei (%): 20%
  Population Tubulin-Different-Phenotype (%): 39%
  Total Cell Count: 151
[6]
  Population Apoptotic (%): 60%
  Population Fragmented Nuclei (%): 11%
  Population Healthy Nuclei (%): 82%
  Population Hoechst High Intensity Objects (%): 6%
  Population Membrane Permeable-Phenotype (%): 9%
  Population Mitochondria Different-Phenotype (%): 9%
  Population Mitotic Cells (%): 40%
  Population Normal (%): 93%
  Population Pyknosed Nuclei (%): 6%
  Population Tubulin-Different-Phenotype (%): 15%
  Total Cell Count: 86
[7]
  Population Apoptotic (%): 77%
  Population Fragmented Nuclei (%): 28%
  Population Healthy Nuclei (%): 45%
  Population Hoechst High Intensity Objects (%): 14%
  Population Membrane Permeable-Phenotype (%): 19%
  Population Mitochondria Different-Phenotype (%): 40%
  Population Mitotic Cells (%): 22%
  Population Normal (%): 85%
  Population Pyknosed Nuclei (%): 26%
  Population Tubulin-Different-Phenotype (%): 95%
  Total Cell Count: 160
[8]
  Population Apoptotic (%): 66%
  Population Fragmented Nuclei (%): 14%
  Population Healthy Nuclei (%): 21%
  Population Hoechst High Intensity Objects (%): 6%
  Population Membrane Permeable-Phenotype (%): 50%
  Population Mitochondria Different-Phenotype (%): 70%
  Population Mitotic Cells (%): 33%
  Population Normal (%): 94%
  Population Pyknosed Nuclei (%): 63%
  Population Tubulin-Different-Phenotype (%): 70%
  Total Cell Count: 86
[9]
  Population Apoptotic (%): 60%
  Population Fragmented Nuclei (%): 33%
  Population Healthy Nuclei (%): 56%
  Population Hoechst High Intensity Objects (%): 11%
  Population Membrane Permeable-Phenotype (%): 21%
  Population Mitochondria Different-Phenotype (%): 7%
  Population Mitotic Cells (%): 40%
  Population Normal (%): 88%
  Population Pyknosed Nuclei (%): 10%
  Population Tubulin-Different-Phenotype (%): 27%
  Total Cell Count: 167
[10]
  Population Apoptotic (%): 50%
  Population Fragmented Nuclei (%): 18%
  Population Healthy Nuclei (%): 76%
  Population Hoechst High Intensity Objects (%): 6%
  Population Membrane Permeable-Phenotype (%): 17%
  Population Mitochondria Different-Phenotype (%): 2%
  Population Mitotic Cells (%): 50%
  Population Normal (%): 93%
  Population Pyknosed Nuclei (%): 4%
  Population Tubulin-Different-Phenotype (%): 24%
  Total Cell Count: 97
[11]
  Population Apoptotic (%): 68%
  Population Fragmented Nuclei (%): 51%
  Population Healthy Nuclei (%): 23%
  Population Hoechst High Intensity Objects (%): 12%
  Population Membrane Permeable-Phenotype (%): 17%
  Population Mitochondria Different-Phenotype (%): 37%
  Population Mitotic Cells (%): 31%
  Population Normal (%): 87%
  Population Pyknosed Nuclei (%): 25%
  Population Tubulin-Different-Phenotype (%): 80%
  Total Cell Count: 173
[12]
  Population Apoptotic (%): 64%
  Population Fragmented Nuclei (%): 27%
  Population Healthy Nuclei (%): 55%
  Population Hoechst High Intensity Objects (%): 10%
  Population Membrane Permeable-Phenotype (%): 6%
  Population Mitochondria Different-Phenotype (%): 48%
  Population Mitotic Cells (%): 35%
  Population Normal (%): 90%
  Population Pyknosed Nuclei (%): 17%
  Population Tubulin-Different-Phenotype (%): 88%
  Total Cell Count: 90
